Laboratory results taken from ChEMBL document CHEMBL3244279, “Synthesis and pharmacological evaluation of a clofibrate-related tricyclic spirolactone, 5-chloro-4',5-dihydrospiro[benzofuran-2(3H),3'(2'H)-furan]-2'-one” (J Med Chem, 1978).
Each block holds one molecule with its values, some of them ahead of it. The source made the active and inactive calls. The calls are words filed in the database; no cut-off is given here.

Columns and labels:
Rattus norvegicus [1] = experiment: Antilipidemic activity in 48-hrs starved normal Sprague-Dawley rat model assessed as plasma cholesterol level at 0.124 mmol/kg, po (reference value: 88.7 +/- 6.9 mg/dL); assay type: functional
Rattus norvegicus [2] = experiment: Antilipidemic activity in 48-hrs starved normal Sprague-Dawley rat model assessed as plasma triglyceride level at 0.124 mmol/kg, po (reference value: 20.8 +/- 5.5 mg/dL); assay type: functional
Rattus norvegicus [3] = experiment: Antilipidemic activity in normal Sprague-Dawley rat assessed at 0.4 mmol/kg, po bid for 7 days; assay type: functional, organism-based
[4] = Drug metabolism in Sprague-Dawley rat serum assessed as esterase-mediated hydrolysis measured after 5 mins; assay type: ADME, cell-free
Summary of the method: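 Pooled serum from ether-anesthetized male Sprague-Dawley rats (300–350 g; aortic blood with EDTA). 0.1 mL of 0.05 M ethanolic stock added to 6.0 mL serum, 37 °C with shaking; samples at 0, 5, 10, 30, 60 min extracted into isooctane–EtOH (95:5) with saturated NaCl; loss of parent read at 250 nm.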

[5] = Drug metabolism in Ringer bicarbonate buffer assessed as hydrolysis at pH 7.4 measured after 60 mins; assay type: physicochemical; details: read-out: Drug metabolism
Summary of the method: (§1)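 Nonenzymatic hydrolysis: 0.1 mL of 0.05 M ethanolic stock added to 6.0 mL Ringer bicarbonate buffer, pH 7.4, 37 °C with shaking. Aliquots at 0–60 min extracted into isooctane–EtOH (95:5) with saturated NaCl; disappearance of parent tracked at 250 nm.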

Rattus norvegicus [6] = experiment: Antilipidemic activity in sucrose-fed Sprague-Dawley rat assessed as serum triglyceride level at 0.4 mmol/kg, po bid for 7 days measured on day 0 (reference value: 157.1 +/- 77.8 mg/dL); assay type: functional
Rattus norvegicus [7] = experiment: Antilipidemic activity in sucrose-fed Sprague-Dawley rat assessed as serum cholesterol level at 0.4 mmol/kg, po bid for 7 days measured on day 0 (reference value: 69 +/- 9 mg/dL); assay type: functional
Rattus norvegicus [8] = experiment: Antilipidemic activity in sucrose-fed Sprague-Dawley rat assessed as serum cholesterol level at 0.4 mmol/kg, po bid for 7 days measured on day 7 (reference value: 92 +/- 22 mg/dL); assay type: functional
Rattus norvegicus [9] = experiment: Antilipidemic activity in sucrose-fed Sprague-Dawley rat assessed as serum triglyceride level at 0.4 mmol/kg, po bid for 7 days measured on day 7 (reference value: 115.6 +/- 19.4 mg/dL); assay type: functional
Rattus norvegicus [10] = experiment: Modulation of cholesterol level in sucrose-fed Sprague-Dawley rat liver at 0.4 mmol/kg, po bid for 7 days (reference value: 1.81 to 2.17 mg/g); assay type: functional
Rattus norvegicus [11] = experiment: Modulation of triglyceride level in sucrose-fed Sprague-Dawley rat liver at 0.4 mmol/kg, po bid for 7 days (reference value: 7.26 to 8.29 mg/g); assay type: functional
Rattus norvegicus [12] = experiment: Modulation of HMG-CoA reductase activity in sucrose-fed Sprague-Dawley rat liver assessed as mevalonic acid formation using DL-3-hydroxy-3-methylglutaryl-3-14C-CoA as substrate at 0.4 mmol/kg, po bid for 7 days (reference value: 8.27 to 8.3 nmol/mg/hr); assay type: functional
Rattus norvegicus [13] = experiment: Modulation of liver to body weight ratio in sucrose-fed Sprague-Dawley rat at 0.4 mmol/kg, po bid for 7 days (reference value: 3.88 to 4.06%); assay type: functional
Rattus norvegicus [14] = experiment: Modulation of liver weight in sucrose-fed Sprague-Dawley rat at 0.4 mmol/kg, po bid for 7 days (reference value: 11.30 to 13.16 gms); assay type: functional
Rattus norvegicus [15] = experiment: Modulation of liver microsomal protein level in sucrose-fed Sprague-Dawley rat at 0.4 mmol/kg, po bid for 7 days measured per gm of tissue (reference value: 25.0 to 27.2 mg); assay type: functional
Rattus norvegicus [16] = experiment: Modulation of ethylmorphine N-demethylase activity in sucrose-fed Sprague-Dawley rat liver microsomes assessed as formaldehyde formation using ethylmorphine as substrate at 0.4 mmol/kg, po bid for 7 days (reference value: 6.40 to 9.36 nmol/mg/min); assay type: functional
Rattus norvegicus [17] = experiment: Modulation of cytochrome b5 activity in sucrose-fed Sprague-Dawley rat liver microsomes at 0.4 mmol/kg, po bid for 7 days measured per mg of protein (reference value: 0.185 to 0.213 nmol); assay type: functional
Summary of the method: (§2)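 Sucrose-fed male rats dosed orally 0.4 mmol/kg twice daily for 7 days, controls vehicle; livers taken under ether anesthesia, microsomes prepared. Cytochrome P-450 and b5 estimated by the Kinoshita–Horie procedure, per mg microsomal protein. Mean ± SD, n = 5; Student's t test.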

Rattus norvegicus [18] = experiment: Modulation of cytochrome-P450 activity in sucrose-fed Sprague-Dawley rat liver microsomes at 0.4 mmol/kg, po bid for 7 days measured per mg of protein (reference value: 0.477 to 0.593 nmol); assay type: functional; summary of the method: as §2
Rattus norvegicus [19] = experiment: Modulation of NADPH-cytochrome c reductase activity in sucrose-fed Sprague-Dawley rat liver microsomes assessed as cytochrome c reduction at 0.4 mmol/kg, po bid for 7 days (reference value: 202.5 +/- 27.9 nmol/mg/min); assay type: functional
Rattus norvegicus [20] = experiment: Antilipidemic activity in Triton WR-1339-induced hyperlipidemic Sprague-Dawley rat model assessed as plasma cholesterol level at 0.124 mmol/kg, po (reference value: 166 +/- 17.8 mg/dL)
Rattus norvegicus [21] = experiment: Antilipidemic activity in Triton WR-1339-induced hyperlipidemic Sprague-Dawley rat model assessed as plasma triglyceride level at 0.124 mmol/kg, po (reference value: 98.5 +/- 16.9 mg/dL)
Rattus norvegicus [22] = experiment: Modulation of triglyceride level in sucrose-fed Sprague-Dawley rat liver at 0.4 mmol/kg, po bid for 7 days (reference value: 8.29 +/- 2.24 mg/g); assay type: functional
Rattus norvegicus [23] = experiment: Modulation of HMG-CoA reductase activity in sucrose-fed Sprague-Dawley rat liver assessed as mevalonic acid formation using DL-3-hydroxy-3-methylglutaryl-3-14C-CoA as substrate at 0.4 mmol/kg, po bid for 7 days (reference value: 8.27 +/- 1.18 nmol/mg/hr); assay type: functional
Rattus norvegicus [24] = experiment: Modulation of liver to body weight ratio in sucrose-fed Sprague-Dawley rat at 0.4 mmol/kg, po bid for 7 days (reference value: 4.06 +/- 0.25%); assay type: functional
Rattus norvegicus [25] = experiment: Modulation of liver weight in sucrose-fed Sprague-Dawley rat at 0.4 mmol/kg, po bid for 7 days (reference value: 13.16 +/- 0.61 gms); assay type: functional
Rattus norvegicus [26] = experiment: Modulation of liver microsomal protein level in sucrose-fed Sprague-Dawley rat at 0.4 mmol/kg, po bid for 7 days measured per gm of tissue (reference value: 25.0 +/- 2.5 mg); assay type: functional
Rattus norvegicus [27] = experiment: Modulation of ethylmorphine N-demethylase activity in sucrose-fed Sprague-Dawley rat liver microsomes assessed as formaldehyde formation using ethylmorphine as substrate at 0.4 mmol/kg, po bid for 7 days (reference value: 9.36 +/- 0.50 nmol/mg/min); assay type: functional
Rattus norvegicus [28] = experiment: Modulation of cytochrome b5 activity in sucrose-fed Sprague-Dawley rat liver microsomes at 0.4 mmol/kg, po bid for 7 days measured per mg of protein (reference value: 0.213 +/- 0.032 nmol); assay type: functional; summary of the method: as §2
Rattus norvegicus [29] = experiment: Modulation of cytochrome-P450 activity in sucrose-fed Sprague-Dawley rat liver microsomes at 0.4 mmol/kg, po bid for 7 days measured per mg of protein (reference value: 0.593 +/- 0.059 nmol); assay type: functional; summary of the method: as §2
Rattus norvegicus [30] = experiment: Antilipidemic activity in normal Sprague-Dawley rat assessed as serum cholesterol level at 0.4 mmol/kg, po bid for 7 days (reference value: 59.1 to 81.6 mg/dL); assay type: functional
Summary of the method: (§3)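 Normal male Sprague-Dawley rats dosed orally twice daily, 0.4 mmol/kg […], for 7 days; controls received vehicle. Serum cholesterol and triglycerides measured at end of treatment; two separate experiments. Mean ± SD, n = 5; Student's t test vs control.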

Rattus norvegicus [31] = experiment: Antilipidemic activity in normal Sprague-Dawley rat assessed as serum triglyceride level at 0.4 mmol/kg, po bid for 7 days (reference value: 61.2 to 69.1 mg/dL); assay type: functional; summary of the method: as §3
Rattus norvegicus [32] = experiment: Modulation of cholesterol level in normal Sprague-Dawley rat liver at 0.4 mmol/kg, po bid for 7 days (reference value: 2.73 to 3.28 mg/g); assay type: functional
Rattus norvegicus [33] = experiment: Modulation of triglyceride level in normal Sprague-Dawley rat liver at 0.4 mmol/kg, po bid for 7 days (reference value: 2.73 to 3.36 mg/g); assay type: functional
Rattus norvegicus [34] = experiment: Modulation of HMG-CoA reductase activity in normal Sprague-Dawley rat liver assessed as mevalonic acid formation using DL-3-hydroxy-3-methylglutaryl-3-14C-CoA as substrate at 0.4 mmol/kg, po bid for 7 days (reference value: 49.1 +/- 6.7 nmol/mg/hr); assay type: functional
Rattus norvegicus [35] = experiment: Modulation of liver to body weight ratio in normal Sprague-Dawley rat at 0.4 mmol/kg, po bid for 7 days (reference value: 4.21 to 4.59%); assay type: functional
Rattus norvegicus [36] = experiment: Modulation of liver weight in normal Sprague-Dawley rat at 0.4 mmol/kg, po bid for 7 days (reference value: 6.73 to 8.71 gms); assay type: functional
Rattus norvegicus [37] = experiment: Modulation of liver microsomal protein level in normal Sprague-Dawley rat at 0.4 mmol/kg, po bid for 7 days measured per gm of tissue (reference value: 25.4 to 29.0 mg); assay type: functional
[38] = Drug metabolism in Sprague-Dawley rat serum assessed as esterase-mediated hydrolysis at 0.05 M measured after 5 mins; assay type: ADME, cell-free; details: read-out: Drug metabolism
[39] = Drug metabolism in Ringer bicarbonate buffer assessed as hydrolysis at 0.05 M at pH 7.4 measured after 60 mins; assay type: physicochemical; summary of the method: as §1
Rattus norvegicus [40] = experiment: Antilipidemic activity in 48-hrs starved normal Sprague-Dawley rat model assessed as plasma cholesterol level at 0.124 mmol/kg, po (reference value: 90.1 +/- 8.8 mg/dL); assay type: functional
Rattus norvegicus [41] = experiment: Antilipidemic activity in 48-hrs starved normal Sprague-Dawley rat model assessed as plasma triglyceride level at 0.124 mmol/kg, po (reference value: 20.9 +/- 11.3 mg/dL); assay type: functional
Rattus norvegicus [42] = experiment: Modulation of cholesterol level in sucrose-fed Sprague-Dawley rat liver at 0.4 mmol/kg, po bid for 7 days (reference value: 2.17 +/- 0.26 mg/g); assay type: functional
Rattus norvegicus [43] = experiment: Antilipidemic activity in Triton WR-1339-induced hyperlipidemic Sprague-Dawley rat model assessed as plasma cholesterol level at 0.124 mmol/kg, po (reference value: 183 +/- 101 mg/dL)
Rattus norvegicus [44] = experiment: Antilipidemic activity in Triton WR-1339-induced hyperlipidemic Sprague-Dawley rat model assessed as plasma triglyceride level at 0.124 mmol/kg, po (reference value: 156 +/- 184 mg/dL)

metabolised at 5 min [4]: > 90%
degraded at 1 h [5]: < 20%
Compound: CCOC(=O)C(C)(C)Oc1ccc(Cl)cc1 [CLOFIBRATE]
Activity (Rattus norvegicus [1]): 87 mg/dL
Activity (Rattus norvegicus [2]): 24.1 mg/dL
Activity (Rattus norvegicus [3]): Active
Activity (Rattus norvegicus [6]): 153 mg/dL
Activity (Rattus norvegicus [7]): 74 mg/dL
Activity (Rattus norvegicus [8]): 36 mg/dL
Activity (Rattus norvegicus [9]): 50.2 mg/dL
Activity (Rattus norvegicus [10]): 1.76 mg/g
Activity (Rattus norvegicus [11]): 3.05 mg/g
Activity (Rattus norvegicus [12]): 2.7 nmol/mg/h
Activity (Rattus norvegicus [13]): 5.01%
Activity (Rattus norvegicus [14]): 14.32 g
Activity (Rattus norvegicus [15]): 29.2 mg
Activity (Rattus norvegicus [16]): 7.91 nmol/mg/min
Activity (Rattus norvegicus [17]): 0.169 nmol
Activity (Rattus norvegicus [18]): 0.806 nmol
Activity (Rattus norvegicus [19]): 308.3 nmol/mg/min
Activity (Rattus norvegicus [20]): 93.2 mg/dL
Activity (Rattus norvegicus [21]): 22.3 mg/dL

metabolised at 5 min [38]: > 90%
degraded at 1 h [39]: < 20%
Compound: O=C1OCCC12Cc1cc(Cl)ccc1O2 (stereo not drawn)
Activity (Rattus norvegicus [22]): 10.02 mg/g
Activity (Rattus norvegicus [23]): 7.1 nmol/mg/h
Activity (Rattus norvegicus [24]): 4.18%
Activity (Rattus norvegicus [25]): 13.16 g
Activity (Rattus norvegicus [26]): 27.8 mg
Activity (Rattus norvegicus [27]): 9.8 nmol/mg/min
Activity (Rattus norvegicus [28]): 0.173 nmol
Activity (Rattus norvegicus [29]): 0.55 nmol
Activity (Rattus norvegicus [30]): 58.6 mg/dL
Activity (Rattus norvegicus [31]): 66.5 mg/dL
Activity (Rattus norvegicus [32]): 3.18 mg/g
Activity (Rattus norvegicus [33]): 3.17 mg/g
Activity (Rattus norvegicus [34]): 45 nmol/mg/h
Activity (Rattus norvegicus [35]): 4.5%
Activity (Rattus norvegicus [36]): 7.87 g
Activity (Rattus norvegicus [37]): 27.3 mg
Activity (Rattus norvegicus [6]): 142 mg/dL
Activity (Rattus norvegicus [40]): 91.8 mg/dL
Activity (Rattus norvegicus [7]): 67 mg/dL
Activity (Rattus norvegicus [41]): 18.5 mg/dL
Activity (Rattus norvegicus [8]): 103 mg/dL
Activity (Rattus norvegicus [9]): 121.5 mg/dL
Activity (Rattus norvegicus [42]): 2.32 mg/g
Activity (Rattus norvegicus [43]): 131 mg/dL
Activity (Rattus norvegicus [44]): 20.6 mg/dL
